# Activity calls are given as the source filed them. The rule behind the calls is not given here.
# What was measured:
# [1] = test system: MDA-MB-231; assay: Antiproliferative activity against human MDA-MB-231 cells after 24 hrs by MTT assay relative to control; type: functional
# How it was run: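 MDA-MB-231 cells kept in DMEM with 10% FBS at 37°C, 5% CO2. Seeded at 5×10^3 cells/well and left 24 h, then exposed to compounds at 0.078-10 µM for 24 h. 0.1% DMSO served as the vehicle control. MTT added for 4 h, formazan dissolved in DMSO, absorbance read at 570 nm. IC50 derived. Each run in triplicate, repeated at least three times.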
# [2] = target: T1, Glutaminase kidney isoform, mitochondrial (Homo sapiens, UniProt O94925); assay: Inhibition of human GLS1
# T1 sequence (O94925 whole entry): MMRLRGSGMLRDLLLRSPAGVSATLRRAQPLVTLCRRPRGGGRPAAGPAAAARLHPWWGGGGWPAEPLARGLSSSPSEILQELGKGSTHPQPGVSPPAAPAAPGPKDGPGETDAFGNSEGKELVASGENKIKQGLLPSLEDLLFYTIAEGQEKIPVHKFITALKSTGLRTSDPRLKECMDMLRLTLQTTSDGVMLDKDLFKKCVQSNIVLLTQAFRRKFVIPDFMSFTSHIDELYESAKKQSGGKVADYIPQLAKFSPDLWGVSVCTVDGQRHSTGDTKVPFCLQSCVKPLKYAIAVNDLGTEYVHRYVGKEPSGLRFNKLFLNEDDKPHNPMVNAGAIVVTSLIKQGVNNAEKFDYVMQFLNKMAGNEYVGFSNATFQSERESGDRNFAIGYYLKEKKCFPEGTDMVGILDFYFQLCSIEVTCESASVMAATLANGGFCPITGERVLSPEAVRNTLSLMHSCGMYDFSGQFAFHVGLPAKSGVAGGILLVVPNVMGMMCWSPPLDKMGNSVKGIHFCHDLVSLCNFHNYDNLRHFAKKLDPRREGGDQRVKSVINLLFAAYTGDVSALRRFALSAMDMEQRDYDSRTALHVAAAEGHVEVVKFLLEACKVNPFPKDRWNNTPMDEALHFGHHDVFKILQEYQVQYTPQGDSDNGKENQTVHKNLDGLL
# How it was run: (§1)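 Human GLS1 hydrolase activity measured with a commercial GLS1 inhibitor screening kit, following the manufacturer's protocol. Single-point screening was run at 10 μM.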
# [3] = test system: MDA-MB-231; assay: Induction of apoptosis in human MDA-MB-231 cells assessed as viable cells at 160 nM incubated for 12 hrs by annexin V-FITC/PI based flow cytometric analysis (reference value: 98.1%); type: functional; settings: read-out: Activity
# How it was run: (§2)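 Cells exposed to compound or 0.1% DMSO for 12 h at 37°C, then resuspended in PBS at 1×10^5 cells/mL. Stained with annexin V-FITC and PI for 20 min at room temperature in the dark, then analysed by flow cytometry. Quadrant percentages reported: lower right early apoptotic, upper right late apoptotic. n = 4, mean ± SD.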
# [4] = test system: MDA-MB-231; assay: Induction of apoptosis in human MDA-MB-231 cells assessed as late apoptotic cells at 160 nM incubated for 12 hrs by annexin V-FITC/PI based flow cytometric analysis (reference value: 0.7%); type: functional; how it was run: as §2
# [5] = test system: MDA-MB-231; assay: Induction of apoptosis in human MDA-MB-231 cells assessed as viable cells at 320 nM incubated for 12 hrs by annexin V-FITC/PI based flow cytometric analysis (reference value: 98.1%); type: functional; settings: read-out: Activity; how it was run: as §2
# [6] = test system: MDA-MB-231; assay: Induction of apoptosis in human MDA-MB-231 cells assessed as early apoptotic cells at 320 nM incubated for 12 hrs by annexin V-FITC/PI based flow cytometric analysis (reference value: 1.2%); type: functional; how it was run: as §2
# [7] = test system: MDA-MB-231; assay: Induction of apoptosis in human MDA-MB-231 cells assessed as early apoptotic cells at 640 nM incubated for 12 hrs by annexin V-FITC/PI based flow cytometric analysis (reference value: 1.2%); type: functional; how it was run: as §2
# [8] = test system: MDA-MB-231; assay: Induction of apoptosis in human MDA-MB-231 cells assessed as increase in cleaved caspase-3 expression after 12 hrs by Western blotting analysis; type: functional, cell-based; settings: dose 160-640 nM
# How it was run: (§3)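 MDA-MB-231 cells exposed to graded concentrations or 0.1% DMSO; the methods state 24 h, the legend 12 h. Lysed in RIPA, 80 µg protein per lane on SDS-PAGE and transferred to PVDF. Probed overnight at 4°C for caspase-3, cleaved caspase-3, caspase-9 and cleaved caspase-9, with GAPDH as loading control. HRP secondaries, ECL detection, densitometry. n = 4.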
# [9] = test system: MDA-MB-231; assay: Induction of apoptosis in human MDA-MB-231 cells assessed as increase in cleaved caspase-9 expression after 12 hrs by Western blotting analysis; type: functional, cell-based; settings: dose 160-640 nM; how it was run: as §3
# [10] = target: T2, Glutaminase kidney isoform, mitochondrial (Homo sapiens) (UniProt O94925); assay: Inhibition of GLS1 in human MDA-MB-231 cells assessed as reduction in glutamate production incubated for 12 hrs by Amplex red glutamic acid assay; type: cell-based; settings: dose 40-640 nM
# T2 sequence (whole entry): T1 sequence (O94925 whole entry)
# How it was run: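 MDA-MB-231 cells pre-cultured 24 h at 37°C, then given compound or 0.1% DMSO for a further 12 h. Cells washed in PBS and lysed in RIPA at 4°C. Glutamate in the lysate measured with an Amplex Red glutamic acid kit per the manufacturer's protocol.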
# [11] = test system: MDA-MB-231; assay: Antitumor activity against human MDA-MB-231 cells xenografted in BALB/c nude mouse assessed as reduction in tumor weight at 25 to 50 mg/kg, ip administered every 3 days for 4 weeks; type: functional, organism-based; settings: dose 25-50 mg/kg
# How it was run: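 Nude mice given 3×10^6 MDA-MB-231 cells in 200 µL PBS, injected subcutaneously into the right flank. Once tumors reached about 100 mm³, mice were randomized into four groups. Dosing was 25 or 50 mg/kg i.p. every three days for four weeks. Tumor volume, tumor weight and body weight were followed. n = 6, mean ± SD.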
# [12] = Toxicity in BALB/c nude mouse xenografted with human MDA-MB-231 cells assessed as liver tissue damage at 25 to 50 mg/kg, ip administered every 3 days for 4 weeks; type: organism-based; settings: in vivo, 672 h, dose 25-50 mg/kg
# How it was run: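 Xenograft-bearing nude mice (MDA-MB-231, s.c. right flank, treated from about 100 mm³) received 25 or 50 mg/kg i.p. every three days for four weeks. At the end mice were euthanized, and visceral organs were fixed in 4% paraformaldehyde for histopathology.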
# [13] = target: T2, Glutaminase kidney isoform, mitochondrial (Homo sapiens); assay: Potency index, ratio of WA IC50 to compound IC50 for inhibition of human GLS1; how it was run: as §1
structure (smiles),measurement,setting,value
CC(=O)O[C@H]1C=C([C@H](C)[C@H]2CC(C)=C(C)C(=O)O2)[C@@]2(C)CC[C@H]3[C@@H](C[C@H]4O[C@]45[C@@H](OC(=O)CCCC(=O)Nc4ccc(N6CCOCC6)c(F)c4)C=CC(=O)[C@]35C)[C@@]12O,inhibition (INH),[1],95.2%
same,IC50,[2],1080 nM
same,viability at 0.16 µM,[3],96.3%
same,Activity,[4],1%
same,viability at 0.32 µM,[5],80.3%
same,Activity,[6],16.7%
same,Activity,[7],28.5%
same,Activity,[8],Dose-Dependent Effect
same,Activity,[9],Dose-Dependent Effect
same,inhibition,[10],Dose-Dependent Effect
same,Activity,[11],Active
same,Activity,[12],Non-Toxic
same,Ratio IC50,[13],20

# Reference: ChEMBL document CHEMBL4811218, “Discovery and optimization of withangulatin A derivatives as novel glutaminase 1 inhibitors for the treatment of triple-negative breast cancer” (Eur J Med Chem, 2021)
